Experiment [1] has as its system Spodoptera littoralis. Description: Insecticidal activity against Spodoptera littoralis larvae assessed as growth inhibition after 5 days. Type of experiment: functional, organism-based. An outline of the steps: (§1)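 Larvae kept 5 days in a moist chamber at 29 °C in darkness, then survival and larval weight compared with a carrier-only control group. Run in triplicate; LC50 (survival) and EC50 (growth) from dose-response curves by probit-log analysis.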

Experiment [2] concerns Spodoptera littoralis. Description: Insecticidal activity against Spodoptera littoralis larvae assessed as survival rat after 5 days. Type of experiment: functional. An outline of the steps: as §1
The next experiment has as its system Lymantria dispar. Description: Insecticidal activity against Lymantria dispar larvae assessed as mean weight of surviving larvae after 8 days. Type of experiment: functional, organism-based. An outline of the steps:
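Freshly hatched larvae (n = 10) from a laboratory colony reared on wheat germ-casein diet, fed diet spiked with 1 μg – 100 μg/g fresh wt of compound. Kept 8 days in a moist chamber at 26 °C in darkness. Mean weight of surviving larvae compared with controls. Commercial azadirachtin (>96%) as positive control. Three replicates; LC50/EC50 from dose-response curves by probit-log analysis.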

With `COC(=O)[C@H]1[C@@H](OC(C)=O)[C@@]2(O)c3c(cc4c(c3OC)OCO4)O[C@@]2(c2ccc(OC)cc2)[C@@H]1c1ccccc1`, the EC50 with Spodoptera littoralis [1] came out at 1.2 µg/g. The LC50 in the experiment on Spodoptera littoralis [2] was found to be 12.2 µg/g.
As for `COc1ccc(C2C(=O)Oc3cc4c(c(OC)c32)OCO4)cc1` (stereo unspecified) [AGLALACTONE], the EC50 with Spodoptera littoralis [1] is over 100 µg/g. Moreover, in the experiment with Spodoptera littoralis [2], the LC50 is over 100 µg/g.
Consider `C/C=C(\C)C(=O)O[C@H]1C[C@@H](OC(C)=O)[C@@]2(C(=O)OC)CO[C@H]3[C@@H](O)[C@@](C)([C@]45O[C@@]4(C)[C@@H]4C[C@H]5O[C@@H]5OC=C[C@@]54O)[C@H]4[C@]1(CO[C@]4(O)C(=O)OC)[C@@H]32` [AZADIRACHTIN A], for which the EC50 in the experiment on Spodoptera littoralis [1] turned out to be 0.11 µg/g; in the experiment with Lymantria dispar it was 0.6 µg/g. In the experiment on Spodoptera littoralis [2], the LC50 came to 6.1 µg/g.
In the case of `CC(=O)N(CCCCNC(=O)/C=C/c1ccccc1)C(=O)CCc1ccccc1` [EDULIMIDE], in the experiment on Spodoptera littoralis [1], the EC50 was over 250 µg/g. In the experiment on Spodoptera littoralis [2], the LC50 was over 250 µg/g.
For `COc1cc(C[C@H]2CO[C@H](c3ccc(O)c(OC)c3)[C@H]2COC(C)=O)ccc1O` [LARICIRESINOL ACETATE] the same measures were over 250 µg/g and over 250 µg/g.
On to `COC(=O)[C@H]1[C@@H](O)[C@@]2(O)c3c(cc4c(c3OC)OCO4)O[C@@]2(c2ccc(OC)cc2)[C@@H]1c1ccccc1` [PANNELLIN], for which the figures for the EC50 with Spodoptera littoralis [1] and in the experiment with Lymantria dispar were 0.24 µg/g and 1.4 µg/g, respectively. The LC50 in the experiment with Spodoptera littoralis [2] was found to be 2.1 µg/g.
In the case of `CC(C)(O)C(=O)NC1CCCN1C(=O)/C=C/c1ccccc1` (stereo unspecified) [PIRIFERINOL], the EC50 in the experiment with Spodoptera littoralis [1] is over 250 µg/g. Besides, the LC50 with Spodoptera littoralis [2] was over 250 µg/g.

The record behind these values is ChEMBL document CHEMBL1151321, “Bisamides, lignans, triterpenes, and insecticidal Cyclopenta[b]benzofurans from Aglaia species” (J Nat Prod, 1998).
